This passage reports inhibition and Activity results from ChEMBL document CHEMBL2069277, “Small molecules that regulate zymosan phagocytosis of macrophage through deactivation of Rho GTPases” (Bioorg Med Chem, 2012).

The source made the active and inactive calls. The rule behind the calls is not given here.

Data set [1] deals with RAW264.7. The data set is described as follows: Inhibition of zymosan phagocytosis in mouse RAW264.7 cells at 10 uM preincubated before zymosan addition by flow cytometry. Format: functional, cell-based. The method, boiled down: (§1)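 CD11b+ peritoneal macrophages (4 × 10^6/well) or RAW264.7 cells (2 × 10^6/well) were adhered 2 h and pretreated 30 min (5, 10, 20 µM; screen at 10 µM). Cells were scraped, washed, and incubated with FITC-zymosan (5 particles/cell) for 1 h at 37 °C. After washing, uptake was read by flow cytometry as a phagocytic index relative to untreated cells. Cytochalasin D 5 µM was the control.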
On the technique in general: A flow cytometer gives signals particle by particle.

In data set [2] the test system is Peritoneal macrophage cell. Put plainly: Inhibition of zymosan phagocytosis in C57BL/6 mouse CD11b(+) peritoneal macrophages at 20 uM preincubated before zymosan addition by flow cytometry. It is filed as functional, cell-based. The method, boiled down:
as §1

The species entered for another data set is Mus musculus. Put plainly: Inhibition of zymosan-induced PI3K in C57BL/6 mouse CD11b(+) peritoneal macrophages assessed as reduction in AKT Ser473 phosphorylation at 20 uM preincubated for 15 mins before zymosan exposure for 30 mins by Western blot. A digest of the protocol:
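CD11b+ peritoneal macrophages from male C57BL/6 mice (thioglycollate-elicited; cells pooled from twenty mice) were pretreated with 20 µM for 15 min, then given zymosan 200 µg/ml for 30 min. Western blot for phospho-Akt (Ser473) and total Akt. p-Akt was quantified by densitometry and expressed as fold change.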

Data set [3] relates to RAW264.7. Put plainly: Inhibition of zymosan phagocytosis in mouse RAW264.7 cells preincubated before zymosan addition by flow cytometry. Format: functional, cell-based. The method, boiled down: as §1
In data set [4] the test system is Peritoneal macrophage cell. Put plainly: Effect on TLR2 mRNA expression in C57BL/6 mouse CD11b(+) peritoneal macrophages at 20 uM preincubated for 30 mins before zymosan exposure for 6 hrs by real-time PCR. For orientation: Real-time PCR tracks product formation cycle by cycle.
Data set [5] is described as follows: Toxicity in zymosan-induced C57BL/6 mouse CD11b(+) peritoneal macrophages at 5 to 20 uM preincubated before zymosan addition. The following applies: peritoneal macrophage cell. Format: cell-based.
Data set [6] deals with Peritoneal macrophage cell. The data set is described as follows: Inhibition of zymosan phagocytosis in C57BL/6 mouse CD11b(+) peritoneal macrophages preincubated before zymosan addition by flow cytometry. It is filed as functional, cell-based. A digest of the protocol: as §1
Data set [7] deals with RAW264.7. The data set is described as follows: Reduction in GTP-bound Rac2 protein expression in mouse RAW264.7 cells at 20 uM preincubated for 20 mins before zymosan exposure for 15 mins by Western blot based pull down assay. Format: functional, cell-based. The method, boiled down: (§2)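 RAW264.7 cells were pretreated with 20 µM (20 min for Rac1 and Rac2; 5 min for Cdc42), then given zymosan 200 µg/ml for 15 min. GTP-bound Rac1, Rac2 and Cdc42 were pulled down with an active pull-down kit and western blotted. Bands were quantified by densitometry and normalized to β-actin.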
On the technique in general: In western blotting, separated proteins are transferred to a membrane and probed.

In data set [8] the test system is Peritoneal macrophage cell. Put plainly: Effect on TLR1 mRNA expression in C57BL/6 mouse CD11b(+) peritoneal macrophages at 20 uM preincubated for 30 mins before zymosan exposure for 6 hrs by real-time PCR.
In data set [9] the test system is RAW264.7. Put plainly: Reduction in GTP-bound Cdc42 protein expression in mouse RAW264.7 cells at 20 uM preincubated for 5 mins before zymosan exposure for 15 mins by Western blot based pull down assay. It is filed as functional, cell-based. A digest of the protocol:
as §2

In data set [10] the test system is Peritoneal macrophage cell. The data set is described as follows: Effect on Dectin-1 mRNA expression in C57BL/6 mouse CD11b(+) peritoneal macrophages at 20 uM preincubated for 30 mins before zymosan exposure for 6 hrs by real-time PCR.
For data set [11], the system named is RAW264.7. The data set is described as follows: Toxicity in zymosan-induced mouse RAW264.7 cells at 5 to 20 uM preincubated before zymosan addition. It is filed as cell-based. Conditions: raw264.7, 20 µM.
Data set [12] concerns RAW264.7. The data set is described as follows: Reduction in GTP-bound Rac1 protein expression in mouse RAW264.7 cells at 20 uM preincubated for 20 mins before zymosan exposure for 15 mins by Western blot based pull down assay. It is filed as functional, cell-based. The method, boiled down: as §2
For data set [13], the system named is Peritoneal macrophage cell. Put plainly: Effect on TLR6 mRNA expression in C57BL/6 mouse CD11b(+) peritoneal macrophages at 20 uM preincubated for 30 mins before zymosan exposure for 6 hrs by real-time PCR.

For `CCCOc1ccc(-c2cccc(C(=O)NCCCN(C)C)c2)cc1`, the inhibition entry with RAW264.7 [1] is “Active”.

With `CCCOc1ccc(-c2cccc(C(=O)NCCCN3CCCCC3)c2)cc1`, the inhibition entry in the data set with RAW264.7 [1] was “Active”.

As for `CCCOc1ccc(-c2cccc(C(=O)NCCCN3CCCC3)c2)cc1`, the inhibition result in the data set with RAW264.7 [1] is “Active”.

Turning to `CCCOc1ccc(-c2cccc(C(=O)NCCN(CC)CC)c2)cc1`, the inhibition result in the data set on RAW264.7 [1] is “inactive”.

Consider `O=c1cc(N2CCOCC2)oc2c(-c3ccccc3)cccc12`, for which the inhibition entry in [2] was “inactive”. In the data set filed under Mus musculus, the inhibition result is “Active”.

Take `CCCOc1ccc(-c2cccc(C(=O)NCCCN(CC)CC)c2)cc1`: the inhibition entry (in the data set with RAW264.7 [3]; in data set [6]) was “Dose-dependent effect” throughout. Further, the result in data set [4], in data set [8], in data set [10] and in data set [13] was inactive. Moreover, the Activity entry (in [5]; in the data set on RAW264.7 [11]) was “Non-toxic” throughout. In addition, the outcome in the data set on RAW264.7 [7], in the data set on RAW264.7 [9] and in the data set on RAW264.7 [12] was Active.

For the molecule `CCCNC(=O)c1cccc(-c2ccc(OCCC)cc2)c1`, the inhibition result in the data set with RAW264.7 [1] is “Active”.

Regarding `CCCOc1ccc(-c2cccc(C(=O)NCCCN3CCOCC3)c2)cc1`, the inhibition entry in the data set with RAW264.7 [1] is “inactive”.
